This is an account of results in ChEMBL document CHEMBL4680064, “Natural product inspired optimization of a selective TRPV6 calcium channel inhibitor” (RSC Med Chem, 2020).

Calls of active or inactive are those of the source. The rule behind the calls is not given here.

Series [1] concerns the target T1, Transient receptor potential cation channel subfamily V member 6 (Homo sapiens) (UniProt Q9H1D0).
T1 sequence (whole entry): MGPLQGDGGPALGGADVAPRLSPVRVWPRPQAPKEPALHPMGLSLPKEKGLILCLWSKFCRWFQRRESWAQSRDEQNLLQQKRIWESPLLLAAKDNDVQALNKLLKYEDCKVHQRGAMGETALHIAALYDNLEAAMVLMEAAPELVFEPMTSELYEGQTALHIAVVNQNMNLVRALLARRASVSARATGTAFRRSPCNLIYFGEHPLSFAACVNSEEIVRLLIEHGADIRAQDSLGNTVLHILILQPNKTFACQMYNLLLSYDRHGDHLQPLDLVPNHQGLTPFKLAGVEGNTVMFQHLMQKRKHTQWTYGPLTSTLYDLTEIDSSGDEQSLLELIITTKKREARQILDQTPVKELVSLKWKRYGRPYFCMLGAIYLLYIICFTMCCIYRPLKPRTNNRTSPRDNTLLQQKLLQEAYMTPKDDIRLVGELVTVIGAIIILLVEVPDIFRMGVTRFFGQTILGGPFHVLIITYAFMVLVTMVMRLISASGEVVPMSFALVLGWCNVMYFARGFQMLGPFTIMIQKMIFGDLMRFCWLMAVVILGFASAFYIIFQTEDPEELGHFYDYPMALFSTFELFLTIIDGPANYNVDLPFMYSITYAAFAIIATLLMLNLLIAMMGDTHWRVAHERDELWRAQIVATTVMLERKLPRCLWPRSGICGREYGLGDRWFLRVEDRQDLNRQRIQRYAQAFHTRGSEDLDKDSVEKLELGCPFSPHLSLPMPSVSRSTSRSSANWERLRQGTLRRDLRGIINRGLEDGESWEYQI
The series can be described thus: Inhibition of human TRPV6 expressed in HEK293 cells assessed as reduction in Cd2+ influx at 10 uM preincubated with compound followed by Cdcl2 addition measured for 12 to 30 mins by Leadmium-green and Alexafluor-594 conjugate based confocal microscopic analysis. To be noted: time lower […], time upper 30.0 min. It counts as cell-based. A digest of the protocol: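 HEK-hTRPV6 cells on poly-D-lysine chambered coverglass, 24 h. Stained 30 min at 37 °C in nominally Ca²⁺-free buffer with Leadmium Green, Hoechst 33258 and WGA-Alexa Fluor 594 at 5, 1 and 5 ng/µL final. Washed, then test compound at 10 µM or DMSO added. CdCl2 at 50 µM final was added at the start of 30 min confocal imaging at 100X. Total fluorescence per channel was plotted over time.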

Series [2] has as its system HEK293. The series can be described thus: Effect on cadmium induced toxicity in wild type human HEK293 cells assessed as cell survival at 1 to 10 uM incubated for 24 hrs by XTT assay. It counts as functional, cell-based. The settings on record: dose 1-10 µM. A digest of the protocol:
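HEK293 wt or HEK-hTRPV6 cells in DMEM with 10% FBS, glutamine, penicillin/streptomycin and non-essential amino acids. Seeded at 1.5 x 10⁴ cells/well and left 24 h, then given CdCl2 at 50 to 0.05 µM with or without test compound at 1.0 or 10 µM; blank was 0.01% DMSO. Incubation 24 h at 37 °C. XTT/PMS read for 2 h at A450−A650, as % viable versus blank. n = 4/concentration, 2 independent experiments.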

The subject of series [3] is MCF7. The series can be described thus: Antiproliferative activity against human MCF7 cells assessed as cell growth inhibition at 0.4 to 100 uM after 6 days by XTT assay. It counts as cell-based. To be noted: mcf7, 144 h, dose 0.4-100 µM, time 6 day. A digest of the protocol: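 Cells grown in RPMI with 10% FBS, 2 mM L-glutamine, penicillin/streptomycin and 1% non-essential amino acids. Seeded at 5 x 10³ cells/well and left 24 h at 37 °C, then treated at 100 μM to 0.4 μM. Exposure 6 days at 37 °C with fresh treatment medium every 48 h. Doxorubicin 10 μM and DMSO 0.01% served as controls. XTT with 1.25% PMS for 2 h; absorbance at 450 minus 650 nm, as % viable versus DMSO. Curves fitted by four-parameter non-linear regression. Mean ± SEM, n = 3/concentration, ≥3 independent experiments.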

In series [4] the test system is SK-OV-3. The series can be described thus: Antiproliferative activity against human SK-OV-3 cells assessed as cell growth inhibition at 0.4 to 100 uM after 6 days by XTT assay. The format is cell-based. To be noted: human, sk-ov-3, 144 h, 100 µM; dose 0.4-100 µM, time 6 day.
The nature of series [5]: Inhibition of rat L-type calcium channel (verapamil site) at 10 uM.
In series [6] the target is T2, Muscarinic acetylcholine receptor M2 (Homo sapiens, UniProt P08172).
T2 sequence (P08172 whole entry): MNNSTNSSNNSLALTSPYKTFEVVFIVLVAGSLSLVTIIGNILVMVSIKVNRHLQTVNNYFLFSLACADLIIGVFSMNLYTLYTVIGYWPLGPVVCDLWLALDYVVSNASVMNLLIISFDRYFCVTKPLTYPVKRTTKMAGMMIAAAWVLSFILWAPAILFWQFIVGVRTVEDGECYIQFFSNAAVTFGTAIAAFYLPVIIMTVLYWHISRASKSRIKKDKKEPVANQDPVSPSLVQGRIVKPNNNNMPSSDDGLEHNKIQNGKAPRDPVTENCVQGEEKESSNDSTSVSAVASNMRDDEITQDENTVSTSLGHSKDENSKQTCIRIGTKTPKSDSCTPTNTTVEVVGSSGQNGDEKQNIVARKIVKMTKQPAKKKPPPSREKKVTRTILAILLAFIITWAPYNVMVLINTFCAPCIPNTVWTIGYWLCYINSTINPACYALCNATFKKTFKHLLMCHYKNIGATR
Nature of the series: Inhibition of human muscarinic M2 receptor at 10 uM.

Series [7] deals with T3, 5-hydroxytryptamine receptor 1A (Homo sapiens, UniProt P08908).
T3 sequence (P08908 whole entry): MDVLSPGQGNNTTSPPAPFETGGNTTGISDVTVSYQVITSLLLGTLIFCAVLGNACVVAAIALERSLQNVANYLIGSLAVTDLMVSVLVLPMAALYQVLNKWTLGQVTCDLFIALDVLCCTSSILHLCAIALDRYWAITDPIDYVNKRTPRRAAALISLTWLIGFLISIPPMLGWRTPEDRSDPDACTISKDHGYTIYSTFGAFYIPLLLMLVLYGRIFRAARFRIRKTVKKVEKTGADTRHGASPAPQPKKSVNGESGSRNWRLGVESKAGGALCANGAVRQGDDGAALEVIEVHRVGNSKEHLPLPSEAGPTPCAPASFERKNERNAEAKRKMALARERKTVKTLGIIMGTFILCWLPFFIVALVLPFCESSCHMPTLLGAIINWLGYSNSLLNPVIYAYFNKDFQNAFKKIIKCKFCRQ
The series can be described thus: Inhibition of human serotonin 5HT-1A receptor at 10 uM.

Take `O=c1ccc(CN2CCN([C@H]3CC[C@@](O)(c4cccc(C(F)(F)F)c4)CC3)CC2)c[nH]1`: the inhibition entry in series [1] is “Active”. Also, the result in series [2] was inactive. For the same compound, the Activity entry in series [3] and in series [4] was “Non-Toxic” in each case. The “inhibition (INH)” value in series [5], in series [6] and in series [7] was “Not Active” in each case.
